Results as given in ChEMBL document CHEMBL1137854, “Substituted piperazines as novel dipeptidyl peptidase IV inhibitors” (Bioorg Med Chem Lett, 2004).

How the values were obtained:
Dipeptidyl peptidase 2 = Dipeptidyl peptidase 2 (Homo sapiens, UniProt Q9UHL4); assay: Inhibitory concentration against quiescent cell proline peptidase
Dipeptidyl peptidase 4 = Dipeptidyl peptidase 4 (Homo sapiens, UniProt P27487); assay: Inhibitory concentration against Dipeptidylpeptidase IV
[1] = Bioavailability in rat; type: ADME, organism-based; conditions: in vivo
Outline: (§1)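 Male Sprague-Dawley rats given compound intravenously at 1 mg/kg and orally at 2 mg/kg; plasma drug concentrations measured by LC/MS/MS.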

[2] = Clearance in rat; type: ADME, organism-based; conditions: in vivo; outline: as §1

Sequence of Dipeptidyl peptidase 4 (P27487 whole entry): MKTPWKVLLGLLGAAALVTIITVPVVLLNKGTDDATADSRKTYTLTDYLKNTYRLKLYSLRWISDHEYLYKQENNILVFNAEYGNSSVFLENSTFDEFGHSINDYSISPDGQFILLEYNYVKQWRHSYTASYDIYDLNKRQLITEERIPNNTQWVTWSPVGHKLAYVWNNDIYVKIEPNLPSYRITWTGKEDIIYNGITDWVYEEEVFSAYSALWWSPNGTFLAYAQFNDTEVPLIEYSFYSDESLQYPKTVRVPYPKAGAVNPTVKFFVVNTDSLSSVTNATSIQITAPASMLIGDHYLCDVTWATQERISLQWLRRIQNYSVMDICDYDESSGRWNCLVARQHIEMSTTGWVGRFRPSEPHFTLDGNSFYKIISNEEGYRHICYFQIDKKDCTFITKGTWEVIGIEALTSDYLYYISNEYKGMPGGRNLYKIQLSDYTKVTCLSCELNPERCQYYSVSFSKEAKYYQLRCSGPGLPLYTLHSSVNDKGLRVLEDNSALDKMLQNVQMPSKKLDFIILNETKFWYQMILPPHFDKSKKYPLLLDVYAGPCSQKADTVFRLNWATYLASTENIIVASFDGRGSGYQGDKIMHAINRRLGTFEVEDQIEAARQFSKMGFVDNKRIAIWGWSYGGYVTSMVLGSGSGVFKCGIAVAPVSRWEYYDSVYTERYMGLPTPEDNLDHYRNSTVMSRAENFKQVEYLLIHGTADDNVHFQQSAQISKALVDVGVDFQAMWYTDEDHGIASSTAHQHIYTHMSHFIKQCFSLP

Row | IC50 (Dipeptidyl peptidase 2) | IC50 (Dipeptidyl peptidase 4) | bioavailability [1] | clearance [2] | SMILES
1 | 65000 nM |  |  |  | N[C@@H](CC(=O)N1CCNC[C@H]1Cc1ccccc1)Cc1cc(F)ccc1F
2 | > 100000 nM | 108 nM |  |  | N[C@@H](CC(=O)N1CCOC[C@H]1Cc1ccccc1)Cc1ccccc1F
3 | > 100000 nM | 1600 nM |  |  | C[C@@H]1CNCCN1C(=O)C[C@H](N)Cc1ccccc1F
4 |  |  | < 1% | 130 mL/min/kg | CS(=O)(=O)Nc1cccc(NC(=O)CN2CCN(C(=O)C[C@H](N)Cc3ccccc3F)[C@H](Cc3ccccc3)C2)c1
5 | 23000 nM | 610 nM |  |  | N[C@@H](CC(=O)N1CCNC[C@H]1c1ccc(F)cc1)Cc1ccccc1F
6 | > 100000 nM | 143 nM |  |  | N[C@@H](CC(=O)N1CCNC[C@H]1Cc1cscn1)Cc1ccccc1F
7 | > 100000 nM | 155 nM |  |  | N[C@@H](CC(=O)N1CCNC[C@H]1Cc1cccnc1)Cc1ccccc1F
8 | 15000 nM | 405 nM |  |  | N[C@@H](CC(=O)N1CCN(Cc2ccccc2)C[C@H]1Cc1ccccc1)Cc1ccccc1F
9 | 450 nM | 44 nM |  |  | CS(=O)(=O)Nc1cccc(NC(=O)CN2CCN(C(=O)C[C@H](N)Cc3ccc(F)c(F)c3)C(Cc3ccccc3)C2)c1 (some centres undefined)
10 | 66000 nM | 114 nM |  |  | NC(=O)CN1CCN(C(=O)C[C@H](N)Cc2ccccc2F)[C@H](Cc2ccccc2)C1
11 | 50000 nM | 922 nM |  |  | CC(C)[C@@H]1CNCCN1C(=O)C[C@H](N)Cc1ccccc1F
12 | > 100000 nM | 225 nM |  |  | CN1CCN(C(=O)C[C@H](N)Cc2ccccc2F)[C@H](Cc2ccccc2)C1
13 | > 100000 nM | 3700 nM |  |  | N[C@@H](CC(=O)N1CCNCC1)Cc1ccccc1F
14 | > 100000 nM | 166 nM |  |  | N[C@@H](CC(=O)N1CCNC[C@H]1Cc1ccc(F)cc1)Cc1ccccc1F
15 | 15000 nM | 36000 nM |  |  | CS(=O)(=O)Nc1cccc(NC(=O)CN2CCN(C(=O)C[C@@H](N)Cc3ccc(F)c(F)c3)C(Cc3ccccc3)C2)c1 (some centres undefined)
16 | 7700 nM |  |  |  | CS(=O)(=O)Nc1cccc(NC(=O)CN2CCN(C(=O)C[C@H](N)Cc3ccccc3)C(Cc3ccccc3)C2)c1 (some centres undefined)
17 | 280 nM | 1100 nM |  |  | CS(=O)(=O)Nc1cccc(NC(=O)CN2CCN(C(=O)C[C@H](N)Cc3ccc(F)c(F)c3)[C@@H](Cc3ccccc3)C2)c1
18 | 640 nM | 30 nM |  |  | CS(=O)(=O)Nc1cccc(NC(=O)CN2CCN(C(=O)C[C@H](N)Cc3ccc(F)c(F)c3)[C@H](Cc3ccccc3)C2)c1
19 | 19000 nM |  |  |  | CS(=O)(=O)Nc1cccc(NC(=O)CN2CCN(C(=O)C[C@@H](N)Cc3ccccc3)C(Cc3ccccc3)C2)c1 (some centres undefined)
20 | > 100000 nM | 139 nM |  |  | N[C@@H](CC(=O)N1CCNC[C@H]1Cc1ccccc1)Cc1ccccc1F
21 | > 100000 nM | 1040 nM |  |  | N[C@@H](CC(=O)N1CCCC[C@H]1Cc1ccccc1)Cc1ccccc1F
